Reference: ChEMBL document CHEMBL4043276, “Design, synthesis and biological evaluation of 2-acetyl-5-O-(amino-alkyl)phenol derivatives as multifunctional agents for the treatment of Alzheimer's disease” (Bioorg Med Chem Lett, 2017)

System: not listed separately
Assay: Antioxidant activity assessed as trolox equivalent of […]-induced radical scavenging activity measured every minute for 90 mins by ORAC fluorescein assay
Type: functional
Settings: not given
Outline: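 Measured by the ORAC-FL fluorescein method. Values are given as μM Trolox equivalent per μM of test compound.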

| SMILES | Activity [equiv] |
| --- | --- |
| CC(=O)c1ccc(OCCCCN2CCN(c3ncccn3)CC2)cc1O | 0.98 |
| CC(=O)c1ccc(OCCCCCCN2CCCC2)cc1O | 1 |
| CC(=O)c1ccc(OCCCN2CCCCC2)cc1O | 1.1 |
| CC(=O)c1ccc(OCCCCCCN2CCCCC2)cc1O | 0.98 |
| CC(=O)c1ccc(OCCCCCN2CCCCC2)cc1O | 1.1 |
| CC(=O)c1ccc(OCCCCCN2CCN(c3ccccn3)CC2)cc1O | 0.99 |
| CC(=O)c1ccc(OCCCCN2CCN(c3ccccn3)CC2)cc1O | 1.1 |

Target: Acetylcholinesterase (Electrophorus electricus, UniProt O42275)
Assay: Inhibition of electric eel AChE using acetylthiocholine as substrate incubated for 15 mins by Ellman's method
Settings: not given

Chain of Acetylcholinesterase (O42275 whole entry): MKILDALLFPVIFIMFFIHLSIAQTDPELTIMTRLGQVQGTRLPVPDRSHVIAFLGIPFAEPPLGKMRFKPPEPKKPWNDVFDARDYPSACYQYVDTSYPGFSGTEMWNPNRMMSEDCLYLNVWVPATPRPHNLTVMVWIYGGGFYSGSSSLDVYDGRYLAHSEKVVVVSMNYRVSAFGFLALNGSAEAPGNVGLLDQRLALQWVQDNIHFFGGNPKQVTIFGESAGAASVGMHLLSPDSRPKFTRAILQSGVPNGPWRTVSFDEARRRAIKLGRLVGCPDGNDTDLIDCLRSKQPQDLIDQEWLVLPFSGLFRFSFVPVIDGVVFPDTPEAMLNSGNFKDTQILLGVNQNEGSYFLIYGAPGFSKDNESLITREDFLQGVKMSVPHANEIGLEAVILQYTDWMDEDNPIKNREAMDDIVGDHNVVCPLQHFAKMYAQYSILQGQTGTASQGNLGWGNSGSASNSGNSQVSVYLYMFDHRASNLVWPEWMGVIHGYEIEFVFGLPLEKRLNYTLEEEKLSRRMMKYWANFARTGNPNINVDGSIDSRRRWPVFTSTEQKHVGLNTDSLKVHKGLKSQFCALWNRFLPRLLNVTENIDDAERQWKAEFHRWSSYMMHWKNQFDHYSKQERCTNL

| SMILES | IC50 [µM] |
| --- | --- |
| CC(=O)c1ccc(OCCCCN2CCN(c3ncccn3)CC2)cc1O | 27.5 |
| CC(=O)c1ccc(OCCCCCCN2CCCC2)cc1O | 3.9 |
| CC(=O)c1ccc(OCCCN2CCCCC2)cc1O | 29.2 |
| CC(=O)c1ccc(OCCCCCCN2CCCCC2)cc1O | 2.9 |
| CC(=O)c1ccc(OCCCCCN2CCCCC2)cc1O | 5.5 |
| CC(=O)c1ccc(OCCCCCN2CCN(c3ccccn3)CC2)cc1O | 21.9 |
| CC(=O)c1ccc(OCCCCN2CCN(c3ccccn3)CC2)cc1O | 18.4 |

Target: BuChE (butyrylcholinesterase) (Equus caballus, UniProt P81908)
Assay: Inhibition of equine serum BuChE at 50 uM incubated for 15 mins by Ellman's method relative to control
Settings: horse

Chain of BuChE (butyrylcholinesterase) (P81908 whole entry): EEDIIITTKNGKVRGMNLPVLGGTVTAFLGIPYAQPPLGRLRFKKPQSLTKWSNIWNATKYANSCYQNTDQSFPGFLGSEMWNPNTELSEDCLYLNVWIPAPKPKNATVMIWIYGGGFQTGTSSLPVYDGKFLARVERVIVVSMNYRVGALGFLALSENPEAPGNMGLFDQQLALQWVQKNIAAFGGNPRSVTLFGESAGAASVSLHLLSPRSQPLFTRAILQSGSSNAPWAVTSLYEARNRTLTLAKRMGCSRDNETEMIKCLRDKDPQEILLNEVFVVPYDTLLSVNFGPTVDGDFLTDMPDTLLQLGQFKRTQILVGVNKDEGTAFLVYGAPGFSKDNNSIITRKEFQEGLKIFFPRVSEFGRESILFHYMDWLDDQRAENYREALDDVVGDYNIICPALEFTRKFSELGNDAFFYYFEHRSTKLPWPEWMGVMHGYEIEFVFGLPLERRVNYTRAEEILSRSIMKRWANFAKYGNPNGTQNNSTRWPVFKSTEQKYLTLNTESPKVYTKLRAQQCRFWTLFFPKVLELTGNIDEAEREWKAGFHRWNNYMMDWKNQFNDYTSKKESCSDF

| SMILES | inhibition at 0.25 h, 50 µM [%] |
| --- | --- |
| CC(=O)c1ccc(OCCCCN2CCN(c3ncccn3)CC2)cc1O | < 5 |
| CC(=O)c1ccc(OCCCN2CCCCC2)cc1O | < 5 |
| CC(=O)c1ccc(OCCCCCN2CCCCC2)cc1O | 27.9 |
| CC(=O)c1ccc(OCCCCCN2CCN(c3ccccn3)CC2)cc1O | < 5 |
| CC(=O)c1ccc(OCCCCN2CCN(c3ccccn3)CC2)cc1O | < 5 |

Target: Cholinesterase (Equus caballus, UniProt P81908)
Type: ADME
Settings: not given

Chain of Cholinesterase (P81908 whole entry): as above

| SMILES | IC50 [µM] |
| --- | --- |
| CC(=O)c1ccc(OCCCCCCN2CCCC2)cc1O | 46.5 |
| CC(=O)c1ccc(OCCCCCCN2CCCCC2)cc1O | 45.7 |

Target: T1, Amine oxidase [flavin-containing] B (Homo sapiens, UniProt P27338)
T1 sequence (P27338 whole entry): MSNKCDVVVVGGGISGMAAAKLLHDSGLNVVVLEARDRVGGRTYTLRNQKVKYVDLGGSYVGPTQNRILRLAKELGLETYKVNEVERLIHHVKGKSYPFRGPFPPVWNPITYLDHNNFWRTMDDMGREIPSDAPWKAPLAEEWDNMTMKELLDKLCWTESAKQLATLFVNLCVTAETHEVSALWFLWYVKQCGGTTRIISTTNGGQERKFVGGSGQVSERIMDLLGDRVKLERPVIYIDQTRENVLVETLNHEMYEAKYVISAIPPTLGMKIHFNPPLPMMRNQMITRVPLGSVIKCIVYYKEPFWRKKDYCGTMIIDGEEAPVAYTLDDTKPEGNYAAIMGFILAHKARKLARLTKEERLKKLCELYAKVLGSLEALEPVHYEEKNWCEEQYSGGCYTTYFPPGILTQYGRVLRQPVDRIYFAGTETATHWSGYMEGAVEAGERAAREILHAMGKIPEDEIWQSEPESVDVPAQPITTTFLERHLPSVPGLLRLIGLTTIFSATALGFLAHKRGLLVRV
Settings: not given

| SMILES | IC50 [µM] |
| --- | --- |
| CC(=O)c1ccc(OCCCCN2CCN(c3ncccn3)CC2)cc1O | 15.2 |
| CC(=O)c1ccc(OCCCCCCN2CCCC2)cc1O | 12.2 |
| CC(=O)c1ccc(OCCCN2CCCCC2)cc1O | 2.8 |
| CC(=O)c1ccc(OCCCCCCN2CCCCC2)cc1O | 26.6 |
| CC(=O)c1ccc(OCCCCCN2CCCCC2)cc1O | 6.1 |
| CC(=O)c1ccc(OCCCCCN2CCN(c3ccccn3)CC2)cc1O | 16.7 |
| CC(=O)c1ccc(OCCCCN2CCN(c3ccccn3)CC2)cc1O | 12 |

System: not listed separately
Assay: Selectivity index, ratio of IC50 for equine serum BuChE to IC50 for electric eel AChE
Settings: not given
Outline: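 IC50 values for E. electricus AChE and equine serum BuChE came from a modified Ellman assay, each the mean of three independent experiments run in triplicate. The selectivity index is the ratio of the two IC50 values.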

| SMILES | Ratio IC50 |
| --- | --- |
| CC(=O)c1ccc(OCCCCCCN2CCCC2)cc1O | 11.9 |
| CC(=O)c1ccc(OCCCCCCN2CCCCC2)cc1O | 15.8 |

Target: T2, Amine oxidase [flavin-containing] A (Homo sapiens, UniProt P21397)
T2 sequence (P21397 whole entry): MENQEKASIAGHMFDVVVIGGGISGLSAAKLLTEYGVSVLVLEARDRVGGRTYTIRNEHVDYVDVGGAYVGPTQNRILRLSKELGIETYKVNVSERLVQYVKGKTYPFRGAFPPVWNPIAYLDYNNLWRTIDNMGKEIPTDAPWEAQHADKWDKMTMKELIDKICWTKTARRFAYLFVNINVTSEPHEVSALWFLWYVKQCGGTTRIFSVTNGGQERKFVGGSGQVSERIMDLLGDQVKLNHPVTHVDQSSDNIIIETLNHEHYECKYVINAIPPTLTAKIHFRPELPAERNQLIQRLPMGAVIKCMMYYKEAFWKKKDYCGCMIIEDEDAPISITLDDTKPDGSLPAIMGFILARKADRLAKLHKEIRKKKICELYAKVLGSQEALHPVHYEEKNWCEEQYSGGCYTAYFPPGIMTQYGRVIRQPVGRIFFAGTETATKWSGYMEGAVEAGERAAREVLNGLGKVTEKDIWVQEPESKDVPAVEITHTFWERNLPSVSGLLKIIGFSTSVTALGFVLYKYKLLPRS
Assay: Inhibition of recombinant human MAO-A at 10 uM using kynuramine as substrate after 30 mins by fluorescence method relative to control
Settings: 0.5 h

| SMILES | inhibition at 10 µM [%] |
| --- | --- |
| CC(=O)c1ccc(OCCCCN2CCN(c3ncccn3)CC2)cc1O | < 5 |
| CC(=O)c1ccc(OCCCCCCN2CCCC2)cc1O | < 5 |
| CC(=O)c1ccc(OCCCN2CCCCC2)cc1O | < 5 |
| CC(=O)c1ccc(OCCCCCCN2CCCCC2)cc1O | < 5 |
| CC(=O)c1ccc(OCCCCCN2CCCCC2)cc1O | < 5 |
| CC(=O)c1ccc(OCCCCCN2CCN(c3ccccn3)CC2)cc1O | < 5 |
| CC(=O)c1ccc(OCCCCN2CCN(c3ccccn3)CC2)cc1O | < 5 |
